The results in this text go back to ChEMBL document CHEMBL1142963, “Novel sigma receptor ligands: synthesis and biological profile” (J Med Chem, 2007).

One may read the Ki as a dissociation constant, usually derived from enzyme kinetics or from competition with a known ligand.

The target of assay [1] is 5-hydroxytryptamine receptor 4 (Cavia porcellus, UniProt O70528). Nature of the assay: Displacement of [3H][…] from guinea pig cortex 5HT4 receptor. Put shortly: (§1)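 Rat brain tissue by target: striatum for D1, D2 and DAT; olfactory tubercle for D3; cortex for muscarinic, 5-HT3, 5-HT2A, α1, α2, H1, NMDA and SERT; guinea pig cortex for 5-HT4. Inhibitors at seven to nine concentrations. After incubation, samples were filtered on glass fibre filters, washed three times with ice-cold buffer and counted by liquid scintillation. Ki values were derived by curve fitting.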
5-hydroxytryptamine receptor 4, sequence (O70528 whole entry): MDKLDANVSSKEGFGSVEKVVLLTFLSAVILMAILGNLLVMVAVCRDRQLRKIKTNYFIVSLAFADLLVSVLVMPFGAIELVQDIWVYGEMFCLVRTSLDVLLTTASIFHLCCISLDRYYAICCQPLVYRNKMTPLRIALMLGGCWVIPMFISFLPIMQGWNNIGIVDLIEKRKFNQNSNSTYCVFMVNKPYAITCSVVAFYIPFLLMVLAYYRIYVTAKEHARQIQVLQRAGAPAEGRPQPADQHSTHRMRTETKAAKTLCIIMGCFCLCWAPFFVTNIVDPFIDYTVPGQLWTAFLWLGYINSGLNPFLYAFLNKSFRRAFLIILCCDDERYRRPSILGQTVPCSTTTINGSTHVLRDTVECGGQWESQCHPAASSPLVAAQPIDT
(In general: Displacement assays read how much labelled ligand stays bound in the presence of the test substance.)

The target in assay [2] is T1, Adrenergic receptor alpha-1 (Rattus norvegicus, UniProt P15823+P23944+P43140).
T1 sequence (P15823 whole entry): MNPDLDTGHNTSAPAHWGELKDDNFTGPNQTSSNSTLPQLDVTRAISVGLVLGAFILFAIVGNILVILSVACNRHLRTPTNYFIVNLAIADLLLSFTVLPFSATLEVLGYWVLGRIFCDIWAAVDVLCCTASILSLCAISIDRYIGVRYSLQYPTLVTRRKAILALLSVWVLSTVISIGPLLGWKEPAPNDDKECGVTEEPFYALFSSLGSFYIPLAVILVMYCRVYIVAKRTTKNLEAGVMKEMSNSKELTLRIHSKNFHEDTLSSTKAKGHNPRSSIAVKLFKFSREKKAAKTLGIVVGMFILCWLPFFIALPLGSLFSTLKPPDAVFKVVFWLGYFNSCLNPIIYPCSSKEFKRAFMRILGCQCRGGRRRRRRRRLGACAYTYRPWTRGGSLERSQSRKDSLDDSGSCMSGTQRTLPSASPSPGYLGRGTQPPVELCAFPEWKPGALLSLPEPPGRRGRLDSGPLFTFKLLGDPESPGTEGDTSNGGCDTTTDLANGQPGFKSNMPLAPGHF
T1 sequence (P23944 whole entry): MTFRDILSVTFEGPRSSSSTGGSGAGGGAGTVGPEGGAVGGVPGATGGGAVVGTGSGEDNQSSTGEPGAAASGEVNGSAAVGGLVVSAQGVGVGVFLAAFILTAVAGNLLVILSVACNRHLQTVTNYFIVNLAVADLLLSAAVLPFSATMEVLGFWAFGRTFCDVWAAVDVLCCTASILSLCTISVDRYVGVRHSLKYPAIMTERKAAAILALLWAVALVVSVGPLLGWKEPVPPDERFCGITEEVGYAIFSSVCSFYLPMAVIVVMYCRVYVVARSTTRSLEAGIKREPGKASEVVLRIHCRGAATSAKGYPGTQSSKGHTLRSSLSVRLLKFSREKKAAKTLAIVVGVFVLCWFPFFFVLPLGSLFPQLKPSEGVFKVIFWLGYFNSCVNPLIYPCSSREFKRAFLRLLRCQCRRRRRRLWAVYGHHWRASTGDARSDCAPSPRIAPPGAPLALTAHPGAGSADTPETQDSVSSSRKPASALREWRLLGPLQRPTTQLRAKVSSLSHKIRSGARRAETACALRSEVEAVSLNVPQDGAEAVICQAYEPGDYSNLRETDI
T1 sequence (P43140 whole entry): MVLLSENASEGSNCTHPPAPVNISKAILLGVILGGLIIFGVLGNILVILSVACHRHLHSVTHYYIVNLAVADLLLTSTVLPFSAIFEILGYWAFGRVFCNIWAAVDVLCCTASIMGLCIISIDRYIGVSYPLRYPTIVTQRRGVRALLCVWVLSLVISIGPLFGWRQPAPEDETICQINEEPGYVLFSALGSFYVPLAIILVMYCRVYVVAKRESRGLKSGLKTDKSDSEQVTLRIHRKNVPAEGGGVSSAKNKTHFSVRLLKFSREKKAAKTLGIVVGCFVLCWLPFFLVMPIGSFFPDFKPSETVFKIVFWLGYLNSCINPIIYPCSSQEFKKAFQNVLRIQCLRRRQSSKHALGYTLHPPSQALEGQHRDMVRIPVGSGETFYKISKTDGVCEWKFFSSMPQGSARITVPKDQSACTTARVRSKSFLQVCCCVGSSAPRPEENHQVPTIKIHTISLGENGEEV
In words: Displacement of [3H]prazosin from rat cortex adrenergic alpha-1 receptor. Summed up: as §1

The target of assay [3] is T2, 5-hydroxytryptamine receptor 3A (Rattus norvegicus, UniProt P35563).
T2 sequence (P35563 whole entry): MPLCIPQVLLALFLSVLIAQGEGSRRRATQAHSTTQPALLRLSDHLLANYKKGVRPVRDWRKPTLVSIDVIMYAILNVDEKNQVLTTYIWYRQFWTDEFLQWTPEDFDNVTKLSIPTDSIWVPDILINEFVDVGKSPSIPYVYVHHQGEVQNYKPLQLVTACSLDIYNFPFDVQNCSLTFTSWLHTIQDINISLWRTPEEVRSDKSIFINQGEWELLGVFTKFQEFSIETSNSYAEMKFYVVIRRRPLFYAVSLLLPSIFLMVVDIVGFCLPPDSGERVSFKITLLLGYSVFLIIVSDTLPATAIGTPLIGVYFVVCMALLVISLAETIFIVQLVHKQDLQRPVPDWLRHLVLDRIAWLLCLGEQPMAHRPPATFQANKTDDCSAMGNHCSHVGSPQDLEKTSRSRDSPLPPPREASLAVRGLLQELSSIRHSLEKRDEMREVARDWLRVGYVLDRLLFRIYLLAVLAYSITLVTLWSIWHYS
In words: Displacement of [3H]LY278584 from rat cortex 5HT3 receptor. Summed up: as §1

A further assay concerns the target D(3) dopamine receptor (Rattus norvegicus, UniProt P19020). Nature of the assay: Displacement of [3H]7OH-DPAT from rat olfactory tubercle dopamine D3 receptor. Type of assay: tissue-based. Summed up: as §1
A short description of assay [4]: Displacement of [3H]MK-801 from rat cortex NMDA channel. Summed up:
as §1

D(3) dopamine receptor, sequence (P19020 whole entry): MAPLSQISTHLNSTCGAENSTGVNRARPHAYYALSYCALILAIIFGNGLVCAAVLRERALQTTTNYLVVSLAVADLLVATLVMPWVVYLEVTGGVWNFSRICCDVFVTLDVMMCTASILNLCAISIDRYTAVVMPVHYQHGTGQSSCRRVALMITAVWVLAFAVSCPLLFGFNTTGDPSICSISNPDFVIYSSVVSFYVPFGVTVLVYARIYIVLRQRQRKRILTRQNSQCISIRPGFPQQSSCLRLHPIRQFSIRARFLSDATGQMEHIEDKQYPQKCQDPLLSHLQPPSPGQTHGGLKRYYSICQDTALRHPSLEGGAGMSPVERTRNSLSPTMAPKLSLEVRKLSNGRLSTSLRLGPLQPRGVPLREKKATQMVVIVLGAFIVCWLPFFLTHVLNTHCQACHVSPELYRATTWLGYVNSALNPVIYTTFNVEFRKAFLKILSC

`COC(=O)C1(c2ccc(C)cc2)CC1CN1CCC(O)(c2ccccc2)CC1` (stereo not given): the Ki in assay [1] is > 10 µM; in assay [2], 0.605 µM; in assay [3], > 10 µM; at D(3) dopamine receptor, 4.9 µM; in assay [4], > 10 µM.
